Cneo AK release = Cryptococcus neoformans lysis via adenylate kinase release; 360,000 compounds, 0.2% hits; C. neoformans lysis, adenylate kinase release luminescence, 4 h; normalised: neutral wells 0, clomiphene wells 100; lysis activity, % at 15 µM;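 active = mean lysis activity across replicates of at least 80%, whatever share of replicates individually reach that level; inactive = mean lysis activity below 80%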
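Test system: log-phase Cryptococcus neoformans yeast cells. Input: 5 × 10^6 yeast cells/mL. Medium: fresh YPD growth medium. Doses: single dose. Incubation: static 4 h at 37 °C with compound, 1 h detection. Measured by: luminescent adenylate kinase detection reagent. Read-out: signal increase indicating cell lysis. Benchmarks: Clomiphene.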
CDK5 p35 inh = CDK5/p35 (human) kinase inhibition; inhibition, % at 10 µM; 330,000 compounds, 0.01% hits; Q00535+Q15078; Recombinant CDK5/p35, ADP-Glo luminescence, 60 min; AID 488839;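 active = highest replicate inhibition of at least 50% and at least 75% of replicates reaching 50%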
Target sequence (Q00535 whole entry, looked up): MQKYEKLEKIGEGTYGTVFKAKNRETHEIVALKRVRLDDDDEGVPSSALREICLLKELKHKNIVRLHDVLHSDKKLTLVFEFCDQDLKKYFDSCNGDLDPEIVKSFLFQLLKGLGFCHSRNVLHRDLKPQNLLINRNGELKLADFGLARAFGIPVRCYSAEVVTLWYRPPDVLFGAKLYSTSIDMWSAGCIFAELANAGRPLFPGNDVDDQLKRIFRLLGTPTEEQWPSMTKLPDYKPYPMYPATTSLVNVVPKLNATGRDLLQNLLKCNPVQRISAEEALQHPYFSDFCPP
Target sequence (Q15078 whole entry, looked up): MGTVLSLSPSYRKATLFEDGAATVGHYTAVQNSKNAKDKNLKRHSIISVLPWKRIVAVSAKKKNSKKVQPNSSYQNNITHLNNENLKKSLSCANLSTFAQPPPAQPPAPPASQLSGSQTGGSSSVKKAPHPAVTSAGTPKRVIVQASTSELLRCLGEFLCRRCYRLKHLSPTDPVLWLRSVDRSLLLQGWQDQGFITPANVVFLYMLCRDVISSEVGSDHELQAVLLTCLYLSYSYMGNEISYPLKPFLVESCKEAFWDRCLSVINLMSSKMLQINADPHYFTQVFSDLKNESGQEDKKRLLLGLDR
dFosB activator = mouse delta FosB homodimer activation. purified delta FosB, TAMRA-CDK5 oligo fluorescence polarization; percent of positive-control signal above neutral wells. 340,000 compounds, 0.99% hits. AID 493131. P13346. activation, % at 25 µM;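 active = mean activation above about 17%, with every replicate also reaching it, limit read from the data, passing the limit was not always enough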
Env fusion inh = HIV envelope-mediated fusion inhibition. HeLa-JRFL Env/CEM21 cell fusion, luciferase. inhibition, % at 12.3 µM. 360,000 compounds, 1.1% hits. AID 651610;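 active = mean replicate inhibition score of at least 50 and every replicate individually at or above 50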
INS-1E GSIS act = GLuc luminescence reporter in INS-1E cells, primary screen for activators of glucose-dependent secretion of insulin; activation, % at 16.6 µM; 370,000 compounds, 0.61% hits; AID 743287; INS-1E GLuc reporter insulin secretion, 2-3 h;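 active = lowest replicate activation of at least 40%, so every replicate reaches that level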
PAX8 inh HTS = lowers PAX8-driven luciferase in RMG-I cells; RMG-I TPO-luciferase reporter, SteadyGlo, 24 h; inhibition, % at 12.6 µM; 360,000 compounds, 1.2% hits; AID 652154;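 active = mean replicate inhibition at least 60% with every replicate also reaching 60%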;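 note: luciferase light reporting Pax8 driven TPO promoter activity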
A number is an active result. A selection: hits, their analogues and other compounds. The true share with any hit is near 2.9%.

`COc1cc2c(cc1OC)-c1cc(NC3CCCCC3)nc(=O)n1CC2` gave Cneo AK release inactive, CDK5 p35 inh inactive, dFosB activator inactive and INS-1E GSIS act 72.
Screening O=C(CCN1C(=O)/C(=C/c2cccs2)SC1=S)Nc1ccc(O)cc1 returned Cneo AK release inactive, CDK5 p35 inh inactive, dFosB activator inactive, Env fusion inh inactive, INS-1E GSIS act inactive and PAX8 inh HTS inactive.
`CC(C)NC(=O)N(C)C[C@@H]1OCCCC[C@H](C)Oc2ccc(NC(=O)c3ccncc3)cc2C(=O)N([C@@H](C)CO)C[C@H]1C` gave Cneo AK release inactive, Env fusion inh inactive, INS-1E GSIS act inactive and PAX8 inh HTS inactive.
`COc1ccccc1C#Cc1ccc2c(c1)O[C@H](CN(C)Cc1ccccc1)[C@@H](C)CN([C@@H](C)CO)S2(=O)=O` gave Cneo AK release inactive, Env fusion inh inactive and INS-1E GSIS act inactive.
`COC(C(=O)C(O)C(C)O)C1Cc2cc3cc(OC4CC(OC5CC(O)C(O)C(C)O5)C(O)C(C)O4)c(C)c(O)c3c(O)c2C(=O)C1OC1CC(OC2CC(OC3CC(O)C(OC)C(C)O3)C(O)C(C)O2)C(O)C(C)O1` (stereo not given) gave CDK5 p35 inh inactive, dFosB activator inactive, Env fusion inh 78, INS-1E GSIS act inactive and PAX8 inh HTS 100.
For CCOc1ccc(-c2c[n+]3c(n2-c2ccccc2)CCCCC3)cc1 the results were CDK5 p35 inh inactive, dFosB activator inactive, Env fusion inh inactive, INS-1E GSIS act inactive and PAX8 inh HTS 80.
For Cc1ccc(C(=O)Nc2ccc(S(=O)(=O)N3CCOCC3)cc2)cc1 the results were Cneo AK release inactive, CDK5 p35 inh inactive, dFosB activator inactive, Env fusion inh inactive, INS-1E GSIS act inactive and PAX8 inh HTS inactive.
Screening CCOc1ccc(-c2cc(CCCC(=O)Nc3cccc(OC)c3)no2)cc1 returned Cneo AK release inactive, CDK5 p35 inh inactive, dFosB activator inactive, Env fusion inh 75.7, INS-1E GSIS act inactive and PAX8 inh HTS inactive.
Screening C[C@@H]1CCCCO[C@@H](CN(C)C(=O)Cc2ccccc2)[C@H](C)CN([C@@H](C)CO)C(=O)c2cc(NS(=O)(=O)c3cn(C)cn3)ccc2O1 returned Cneo AK release inactive, Env fusion inh inactive, INS-1E GSIS act inactive and PAX8 inh HTS inactive.
Screening Cc1ccc(C)c(N2CCN(C(=O)CCS(=O)(=O)c3ccc4c(c3)NC(=O)C(C)S4)CC2)c1 (stereo not given) returned Cneo AK release inactive, CDK5 p35 inh inactive, dFosB activator inactive, Env fusion inh inactive, INS-1E GSIS act inactive and PAX8 inh HTS 62.
`NC(=O)C1(N2CCCCC2)CCN(S(=O)(=O)c2ccccc2)CC1` gave Cneo AK release inactive, CDK5 p35 inh inactive, dFosB activator inactive and INS-1E GSIS act inactive.
C[C@@H](NC(=O)Cn1cnc2c(OCc3ccccc3)ncnc21)c1cccc2ccccc12 was read as Cneo AK release inactive, CDK5 p35 inh inactive, dFosB activator 26, Env fusion inh inactive, INS-1E GSIS act inactive and PAX8 inh HTS inactive.
For CC(=O)Nc1ccc(NC(=O)c2cc(-c3cc(C)cc(C)c3O)n[nH]2)cc1 the results were Cneo AK release inactive, CDK5 p35 inh inactive, dFosB activator 22, Env fusion inh inactive, INS-1E GSIS act inactive and PAX8 inh HTS inactive.
Screening CCc1ccc(NC(=O)Cn2c3[n+](c4c(F)c(F)ccc42)CCCCC3)cc1 returned CDK5 p35 inh inactive, dFosB activator inactive, Env fusion inh inactive, INS-1E GSIS act inactive and PAX8 inh HTS 76.
CC(C)C[C@@]12C(=O)N(c3cccc(F)c3)C(=O)N1[C@H](c1ccc(F)cc1)[C@@H]1C(=O)N(C3CCCCC3)C(=O)[C@@H]12 was read as Cneo AK release inactive, CDK5 p35 inh inactive, dFosB activator inactive, Env fusion inh inactive, INS-1E GSIS act inactive and PAX8 inh HTS inactive.
Screening COc1ccc(S(=O)(=O)Nc2ccc3c(c2)C(=O)N([C@H](C)CO)C[C@H](C)[C@H](CN(C)Cc2ccc(C(F)(F)F)cc2)OCCCC[C@@H](C)O3)cc1 returned Cneo AK release inactive, Env fusion inh inactive, INS-1E GSIS act inactive and PAX8 inh HTS inactive.
O=[N+]([O-])c1ccc(N2CCCCC2)cc1N1CCOCC1 was read as CDK5 p35 inh inactive, dFosB activator inactive, Env fusion inh inactive, INS-1E GSIS act 45 and PAX8 inh HTS inactive.
`C[C@H](CO)N1C[C@H](C)[C@@H](CN(C)Cc2ccc(C(F)(F)F)cc2)OCCCC[C@H](C)Oc2ccc(NC(=O)Nc3ccc(C(F)(F)F)cc3)cc2C1=O` gave Cneo AK release inactive, Env fusion inh inactive, INS-1E GSIS act inactive and PAX8 inh HTS inactive.
`CCCNC(=O)Nc1ccc2c(c1)OC[C@@H](C)N(S(C)(=O)=O)C[C@H](C)[C@@H](OC)CN(C)C2=O` gave INS-1E GSIS act inactive and PAX8 inh HTS inactive.
Screening CCSc1nnc(NC(=O)c2csc3c2CCCC3)s1 returned Cneo AK release inactive, CDK5 p35 inh inactive, dFosB activator inactive and INS-1E GSIS act 119.
For COc1ccccc1C(=O)Nc1nc2ccc(S(C)(=O)=O)cc2s1 the results were Cneo AK release inactive, CDK5 p35 inh inactive, dFosB activator inactive and Env fusion inh inactive.
`CCc1nc2ccccc2c(C(=O)OCC(=O)Nc2ccc(S(=O)(=O)N3CCOCC3)cc2)c1C` gave Cneo AK release inactive, CDK5 p35 inh inactive and dFosB activator inactive.
For O=C(CN1C(=O)/C(=C/c2ccc(F)cc2)SC1=S)NC1C=CS(=O)(=O)C1 (stereo not given) the results were Cneo AK release inactive, CDK5 p35 inh inactive, dFosB activator 26, Env fusion inh inactive, INS-1E GSIS act inactive and PAX8 inh HTS inactive.
`C=CCN(c1ccccc1)S(=O)(=O)c1cccc(C(=O)Nc2ccncc2)c1` gave Cneo AK release inactive, CDK5 p35 inh inactive, dFosB activator inactive, INS-1E GSIS act inactive and PAX8 inh HTS inactive.
C[C@@H]1CN([C@H](C)CO)C(=O)c2cc(NC(=O)Cc3ccccc3)ccc2O[C@@H](C)CCCCO[C@@H]1CN(C)C was read as Cneo AK release inactive, Env fusion inh inactive, INS-1E GSIS act inactive and PAX8 inh HTS inactive.
CC(CCN1CCC(CN2C(=S)NCC2Cc2ccccc2)CC1)c1ccccc1 (stereo not given) was read as Cneo AK release inactive, CDK5 p35 inh inactive, dFosB activator inactive, Env fusion inh 66, INS-1E GSIS act inactive and PAX8 inh HTS inactive.
`O=C(C[C@H]1CC[C@@H](NS(=O)(=O)c2ccc(F)cc2)[C@@H](CO)O1)NCCc1ccncc1` gave Cneo AK release inactive, Env fusion inh inactive, INS-1E GSIS act inactive and PAX8 inh HTS inactive.
`C[C@H](O)C#Cc1ccc2c(c1)O[C@H](CN(C)C(=O)C1CCC1)[C@H](C)CN([C@H](C)CO)S2(=O)=O` gave Cneo AK release inactive, Env fusion inh inactive and INS-1E GSIS act inactive.
`CC(=O)c1cccc(N(CC(=O)NC2CCCCC2)C(=O)Cn2nnc(-c3ccccc3)n2)c1` gave Cneo AK release inactive, CDK5 p35 inh inactive, dFosB activator inactive, Env fusion inh inactive, INS-1E GSIS act 61 and PAX8 inh HTS inactive.
For O=C(COC(=O)c1cccc(S(=O)(=O)N2CCOCC2)c1)NCc1ccccc1 the results were CDK5 p35 inh inactive, dFosB activator inactive, Env fusion inh 68.1 and PAX8 inh HTS inactive.
`O=C1CSC(c2ccc([N+](=O)[O-])cc2)N1C1CCCCC1` (stereo not given) gave CDK5 p35 inh inactive, dFosB activator inactive, Env fusion inh inactive, INS-1E GSIS act 87 and PAX8 inh HTS inactive.

Screening data deposited in PubChem by Broad Institute.
